Assay results of several laboratories.
Compare with care: the assays were run in different laboratories. In brackets after ≈: the same amount, converted by molar mass.
Organism: Cryptococcus neoformans

SMILES	test	test system	setting	endpoint	result
Cl.O[C@]12C=C(c3nccc4c3[nH]c3ccccc34)[C@@H]3CCN(CCCC/C=C\CC1)C[C@@]31C[C@@H]3/C=C\CCCCN3[C@H]12	microbial growth	ATCC90113		IC50	1.04 µg/mL
Cc1c(O)c(=O)ccn1C	microbial growth, broth dilution		48 h	MIC	> 100 µM
C[C@@H]1[C@H](O)[C@@H](C)/C=C/C=C/C=C/C=C/C=C/C=C/C=C/[C@H](O[C@@H]2O[C@H](C)[C@@H](O)[C@H](N)[C@@H]2O)C[C@@H]2O[C@](O)(C[C@@H](O)C[C@@H](O)[C@H](O)CC[C@@H](O)C[C@@H](O)CC(=O)O[C@H]1C)C[C@H](O)[C@H]2C(=O)O	microbial growth	ATCC90113		IC50	0.45 µg/mL (≈ 0.487 µM)
O=C(NN=Cc1ccc(O)c(Br)c1)c1cccc(Br)c1	microbial killing			MFC	1.2 µg/mL (≈ 3.01 µM)
CCCC[C@H]1CN(c2cccc(OC(F)(F)F)c2)C(=O)CN1Cc1cncn1Cc1ccc(Cl)cc1	microbial growth, broth dilution			MIC	3 to 6 µM
CCCCCC[C@H]1C(=O)O[C@H](C)[C@H](NC(=O)c2cccc(NC=O)c2O)C(=O)O[C@@H](C)[C@@H]1OC(=O)CC(C)C	microbial growth			MIC80	2 µM (≈ 1.1 µg/mL)
C[C@@H]1[C@H](O)[C@@H](C)/C=C/C=C/C=C/C=C/C=C/C=C/C=C/[C@H](O[C@@H]2O[C@H](C)[C@@H](O)[C@H](N)[C@@H]2O)C[C@@H]2O[C@](O)(C[C@@H](O)C[C@@H](O)[C@H](O)CC[C@@H](O)C[C@@H](O)CC(=O)O[C@H]1C)C[C@H](O)[C@H]2C(=O)O	microbial growth, broth dilution			MIC	0.6 µg/mL
CCCC[C@H]1CN(c2cccc(OC(F)(F)F)c2)C(=O)CN1Cc1cncn1Cc1ccc(C(F)(F)F)cc1	microbial growth, broth dilution			MIC	3 to 6 µM
CCCSc1ccc2nc(NC(=O)OC)[nH]c2c1	microbial growth, broth dilution		72 h, clinical isolate	IC90	2.5 µM
Cc1ccccc1C(=O)NN=Cc1ccc(O)c(Br)c1	microbial growth, broth dilution			MIC	1 µg/mL
CCCCC[C@H]1CN(c2cccc(OC(F)(F)F)c2)C(=O)CN1Cc1cncn1Cc1ccc(Br)cc1	microbial growth, broth dilution			MIC	3 to 6 µM
